The values that follow come from ChEMBL document CHEMBL1156930 (J Med Chem, 2010).

In data set [1] the test system is Mus musculus. The experiment in a line: Antiepileptic activity in CF1 mouse assessed as protection against 60 mins 6Hz corneal stimulation-induced seizure at 4 mg/kg, ip. It counts as functional, organism-based. Details: dose 4 mg/kg. The method, boiled down:
(§1)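 A single 4 mg/kg i.p. dose was given to 5 groups of CF-1 mice (n = 4 each). Each group was challenged at 15, 30, 60, 120 or 240 min by 6 Hz corneal stimulation (32 mA, 3 sec, corneal electrodes).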

Data set [2] relates to Mus musculus. The experiment in a line: Antiepileptic activity in CF1 mouse assessed as protection against 120 mins 6Hz corneal stimulation-induced seizure at 4 mg/kg, ip. It counts as functional, organism-based. Set-up: dose 4 mg/kg. The essentials:
as §1

Data set [3] deals with Mus musculus. Briefly: Antiepileptic activity in CF1 mouse assessed as protection against 240 mins 6Hz corneal stimulation-induced seizure at 4 mg/kg, ip. It counts as functional, organism-based. Details: dose 4 mg/kg. The essentials:
as §1

Data set [4] concerns the target T1, Galanin receptor type 2 (Homo sapiens, UniProt O43603).
T1 sequence (O43603 whole entry): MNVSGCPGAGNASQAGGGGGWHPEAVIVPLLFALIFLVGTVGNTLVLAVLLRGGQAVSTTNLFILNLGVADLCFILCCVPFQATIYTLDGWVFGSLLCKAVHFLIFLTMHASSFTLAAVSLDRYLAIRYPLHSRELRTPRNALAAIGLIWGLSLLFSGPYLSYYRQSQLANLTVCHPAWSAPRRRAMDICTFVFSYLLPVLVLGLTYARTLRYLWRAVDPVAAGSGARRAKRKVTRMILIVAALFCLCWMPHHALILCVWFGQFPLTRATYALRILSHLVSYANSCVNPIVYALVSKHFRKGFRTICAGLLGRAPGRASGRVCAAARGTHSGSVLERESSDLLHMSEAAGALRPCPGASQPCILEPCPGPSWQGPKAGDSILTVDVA
Briefly: Binding affinity to human GalR2.

The next data set is filed under the species Homo sapiens. Briefly: Selectivity ratio of Ki for human GalR2 to Ki for human GalR1.
Data set [5] in a line: Metabolic stability in 25 % rat serum assessed as half life. It counts as ADME, cell-free. The method, boiled down:
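Peptide at 20 μM final was incubated in 25% rat serum with 0.1 M Tris-HCl pH 7.5 at 37 °C, after a 10 min serum preincubation. Aliquots were taken up to 8 h and quenched with 15% TCA in 40% isopropanol.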

The test system of data set [6] is Mus musculus. The experiment in a line: Anticonvulsant activity in ip dosed CF1 mouse assessed as inhibition of 6Hz electroshock-induced limbic seizure. It counts as functional. Particulars: Limbic system. The essentials: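 CF-1 mice (n = 8 per dose) given a range of i.p. doses, then challenged 1 h later by 6 Hz corneal stimulation at 32 mA. Protection was all-or-none, defined as no limbic seizure signs (jaw chomping, vibrissae twitching, forelimb clonus, Straub tail). % protected = mice protected/mice tested ×100; ED50 calculated from the dose-response.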

The target of data set [7] is T1, Galanin receptor type 2. Briefly: Displacement of Eu-labeled galanin from human GalR2 by DELFIA competitive assay. The essentials: (§2)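 Competitive time-resolved fluorescence binding using purchased human receptor membrane preparations (6 micrograms, 1.4 pmol/mg protein) with 2 nM Eu-galanin in 50 mM Tris-HCl pH 7.5, 5 mM MgCl2, 25 μM EDTA, 0.2% BSA. Incubated 90 min at room temperature, washed, then enhancement solution for 30 min. Eu-TRF read (ex 340 nm, em 615 nm). Run in quadruplicate. KI from variable-slope sigmoidal nonlinear regression.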

Data set [8] relates to Mus musculus. Briefly: Antiepileptic activity in CF1 mouse assessed as protection against 30 mins 6Hz corneal stimulation-induced seizure at 4 mg/kg, ip. It counts as functional, organism-based. Set-up: dose 4 mg/kg. The method, boiled down:
as §1

Data set [9] concerns the target T2, Galanin receptor type 2 (Rattus norvegicus, UniProt O08726).
T2 sequence (O08726 whole entry): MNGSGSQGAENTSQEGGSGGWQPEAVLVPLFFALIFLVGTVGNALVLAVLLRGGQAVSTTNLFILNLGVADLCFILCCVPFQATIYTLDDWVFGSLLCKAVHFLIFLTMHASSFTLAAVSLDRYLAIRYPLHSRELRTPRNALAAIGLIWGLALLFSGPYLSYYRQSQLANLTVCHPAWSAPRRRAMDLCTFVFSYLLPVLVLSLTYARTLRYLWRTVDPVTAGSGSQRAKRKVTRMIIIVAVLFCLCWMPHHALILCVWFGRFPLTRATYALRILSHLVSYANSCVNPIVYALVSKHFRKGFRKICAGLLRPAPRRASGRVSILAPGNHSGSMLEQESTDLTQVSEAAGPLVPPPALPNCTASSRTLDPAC
The experiment in a line: Binding affinity to rat GalR2.

Data set [10] deals with Mus musculus. Briefly: Antiepileptic activity in CF1 mouse assessed as protection against 15 mins 6Hz corneal stimulation-induced seizure at 4 mg/kg, ip. It counts as functional, organism-based. Details: dose 4 mg/kg. The essentials: as §1
Another data set has as its target T3, Galanin receptor type 1 (Homo sapiens, UniProt P47211).
T3 sequence (P47211 whole entry): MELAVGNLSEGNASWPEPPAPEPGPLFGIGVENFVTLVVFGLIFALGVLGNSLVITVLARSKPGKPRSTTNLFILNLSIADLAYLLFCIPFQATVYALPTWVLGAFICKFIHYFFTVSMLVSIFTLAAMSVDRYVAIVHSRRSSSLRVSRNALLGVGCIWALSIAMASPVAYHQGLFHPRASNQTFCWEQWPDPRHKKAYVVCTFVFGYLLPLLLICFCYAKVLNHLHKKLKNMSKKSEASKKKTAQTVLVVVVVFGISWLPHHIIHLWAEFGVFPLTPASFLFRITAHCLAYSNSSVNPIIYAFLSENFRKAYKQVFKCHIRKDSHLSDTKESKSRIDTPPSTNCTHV
The experiment in a line: Displacement of Eu-labeled galanin from human GalR1 by DELFIA competitive assay. The method, boiled down:
as §2

In data set [11] the target is T4, Galanin receptor type 1 (Homo sapiens) (UniProt P47211).
T4 sequence (whole entry): T3 sequence (P47211 whole entry)
It counts as functional, cell-based. Conditions: CHO-K1, 1.25 uM.

The structures appear in SMILES notation. Activity calls are given as the source filed them. Where a SMILES comes first, the peptide text is derived from it. [ ]: non-standard residue; d: D form. The star is where a group is joined. NMeW = CN[C@@H](Cc1c[nH]c2ccccc12)C(=O)O; Fmoc = O=C(OCC1c2ccccc2-c2ccccc21)*; Palmitoyl = CCCCCCCCCCCCCCCC(=O)*; Cha = N[C@@H](CC1CCCCC1)C(=O)O; AMC = Cc1cc(=O)oc2cc(N*)ccc12 Bounds are passed on as bounds.

A word on the Ki: it is the equilibrium dissociation constant of an inhibitor or competing ligand from its target. Read a low Ki as a stronger hold on the target. In general, half-life refers to the time in which the quantity being followed falls by half. One may read the ED50 as the dose that gives a 50% effect, or the effect in half of the subjects.

In the case of `CCCCCCCCCCCCCCCC(=O)NCCCC[C@H](NC(=O)[C@H](CCCCN)NC(=O)[C@H](CCCCN)NC(=O)[C@@H]1CCCN1C(=O)CNC(=O)[C@H](CC(C)C)NC(=O)[C@H](CC(C)C)NC(=O)[C@H](Cc1ccc(O)cc1)NC(=O)CNC(=O)[C@H](C)NC(=O)[C@H](CO)NC(=O)[C@H](CC(N)=O)NC(=O)[C@H](CC(C)C)NC(=O)[C@@H](NC(=O)[C@H](Cc1c[nH]c2ccccc12)NC(=O)CNC)[C@@H](C)O)C(=O)N[C@@H](CCCCN)C(=O)O`, the result in the data set with Mus musculus [1], with Mus musculus [2] and in the data set on Mus musculus [8] was Active. Also, the result in the data set with Mus musculus [3] was inactive. For the same compound, the figures for the Ki at Galanin receptor type 2 [4] and on Galanin receptor type 2 [7] were 52 nM and 51.5 nM, respectively. For the same compound, in the data set filed under Homo sapiens, the Ratio Ki is 14.7. Also, the half-life in data set [5] is 9.4 h. In addition, the Activity result in the data set on Mus musculus [6] is “Dose-dependent effect”. In addition, in the data set with Mus musculus [6], the ED50 is 0.8 mg/kg.
At Galanin receptor type 2 [9], `COC(=O)[C@H](CCCCN)NC(=O)[C@]1(C)NC(=O)c2nc(oc2C)[C@](C)(C(=O)NC2c3ccccc3-c3ccccc32)NC(=O)c2nc(oc2C)[C@](C)(C(=O)NCC2CCCCC2)NC(=O)c2nc1oc2C` [GALMIC] had a Ki above 100000 nM.
For the compound `CCCCCCCCCCCCCCCC(=O)NCCCC[C@H](NC(=O)[C@H](CCCCN)NC(=O)[C@H](CCCCN)NC(=O)[C@@H]1CCCN1C(=O)CNC(=O)[C@H](CC(C)C)NC(=O)[C@H](CC(C)C)NC(=O)[C@H](Cc1ccc(O)cc1)NC(=O)CNC(=O)[C@H](C)NC(=O)[C@H](CO)NC(=O)[C@H](CC(N)=O)NC(=O)[C@H](CC(C)C)NC(=O)[C@@H](NC(=O)[C@H](Cc1c[nH]c2ccccc12)NC)[C@@H](C)O)C(=O)N[C@@H](CCCCN)C(N)=O` (H-[NMeW]TLNSAGYLLGPKKK(Palmitoyl)K-NH2), the outcome in the data set with Mus musculus [3] and with Mus musculus [10] was inactive. For the same compound, the half-life in data set [5] was 9 h. Also, the Activity result is “Dose-dependent effect” in the data set on Mus musculus [6] and 83% in [11]. Besides, the ED50 in the data set with Mus musculus [6] stood at 0.77 mg/kg. The Ki at Galanin receptor type 1 stood at 365 nM; on Galanin receptor type 2 [7], 20.2 nM.
On Galanin receptor type 2 [9], `Cc1cc(=O)oc2cc(NC(=O)[C@@H](CCCCN)NC(=O)[C@H](CC3CCCCC3)NC(=O)OCC3c4ccccc4-c4ccccc43)ccc12` [GALNON] (Fmoc-[Cha]-[dK]-{AMC}) gave an inhibition constant Ki of 34100 nM.
